From PMC3780561 (Molecular cancer therapeutics, 2013)
Like-named read-outs stand apart in the source and are kept apart here.

System: NSCLC cell lines (A549, H23 and H358)
Assay: Cell viability, modified MTT assay, 24 h
Type: cell-based, human
Conditions: read-out: 24 h-IC50
Outline: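 ATCC-sourced A549 (p53 wild-type), H23 (p53-mutant) and H358 (p53-null) cells were grown per ATCC. Viability after 24 h exposure to test compound or sulindac metabolites was measured by modified MTT assay. 24-h IC50 was derived from viability curves.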

IC50 (range among A549, H23 and H358 cells) [µM]	IC50 (Homo sapiens, 24 h) [µM]	SMILES
566 to 1900		CC1=C(CC(=O)O)c2cc(F)ccc2/C1=C\c1ccc(S(C)(=O)=O)cc1 [sulindac sulfone]
	> 1000	CC1=C(CC(=O)O)c2cc(F)ccc2/C1=C\c1ccc([S+](C)[O-])cc1 (stereo not drawn) [sulindac]
	159 to 222	CSc1ccc(/C=C2/C(C)=C(CC(=O)O)c3cc(F)ccc32)cc1 [sulindac sulfide]
